# Source: PubChem BioAssay
# CHOP inh = CHOP inhibition in unfolded protein response; CHO-K1 CHOP-promoter luciferase, tunicamycin-induced, 15-18 h; inhibition, % at 10 µM; AID 2732; hit rate 3.8% among 220,000;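 active means compounds that reduced the stress-induced luciferase reporter signal by more than about 70% of percent inhibition, limit read from the data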;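 further: 0% = tunicamycin plus vehicle and 100% = wells without tunicamycin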
# Hsp70 activator = switches on Hsp70 transcription; AID 1203; activation, % at 10 µM; hit rate 0.04% among 200,000; HeLa Hsp70 promoter luciferase reporter, luminescence; scaled: vehicle 0, proteasome-inhibitor control 100%;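 active means activation above the mean across all tested compounds plus 3 SD, cutoff set per campaign, cut at about 5.5% in these data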;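 further: 100% = MG132 at 30 µM as the positive control and 0% = DMSO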
# S1P3 antag = S1P3 (human) receptor antagonism; CHO S1P3 NFAT-BLA reporter, FRET fluorescence, antagonist mode; AID 485; hit rate 0.27% among 170,000; Q99500; inhibition, % at 4.98 µM;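 active means inhibition above the plate cutoff, the mean inhibition of test wells on that plate plus 3 SD, cut at about 28% in these data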;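 further: cells challenged with S1P at its EC80 of 0.8 µM; blue over green emission ratio from cleaved BLA substrate after 4 h stimulation; 0% = S1P-stimulated wells and 100% = unstimulated DMSO-only wells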
# Target sequence (Q99500 whole entry, looked up): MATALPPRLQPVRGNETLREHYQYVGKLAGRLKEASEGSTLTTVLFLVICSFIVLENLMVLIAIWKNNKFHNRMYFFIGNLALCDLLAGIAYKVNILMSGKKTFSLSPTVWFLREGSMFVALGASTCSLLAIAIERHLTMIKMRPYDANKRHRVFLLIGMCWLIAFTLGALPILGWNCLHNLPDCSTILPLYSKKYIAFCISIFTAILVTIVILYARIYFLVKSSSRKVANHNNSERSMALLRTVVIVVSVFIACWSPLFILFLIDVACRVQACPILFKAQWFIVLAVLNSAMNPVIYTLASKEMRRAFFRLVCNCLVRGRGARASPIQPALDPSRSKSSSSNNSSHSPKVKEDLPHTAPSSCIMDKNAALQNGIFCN
# MDM2 E3 inh = blocks human Mdm2 ubiquitin ligase activity; Q00987; cell-based MDM2 ubiquitination luciferase reporter, 2 h; 0 = plate control, 100 = twice control, blank-subtracted; signal enhancement, % at 5 µM; hit rate 0.11% among 210,000; AID 1230;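 active means signal enhancement of 30% or more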;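 further: luminescence tracks abundance of the self-degrading MDM2-luciferase fusion protein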
#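 system = mammalian cells stably expressing self-ubiquitinating, self-degrading MDM2 E3–luciferase fusion | quantity = 2000 cells per well seeded | incubation = 4 h cell settling then 2 h compound exposure, 37 °C | signal = SteadyLite luminescence, 15 min reagent step | benchmarks = plate control and blank wells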
# An asterisk follows results filed as active; / = not tested or not shown. The list is not random: actives were taken first. Their share in the collection is about 4%.
SMILES,CHOP inh,Hsp70 activator,S1P3 antag,MDM2 E3 inh
CCOC(O)[C@H]1N[C@@H](c2ccc(Cl)cc2)[C@@H]([N+](=O)[O-])[C@@H]1c1ccccc1 (some centres not stated),-10,0,1,1
C=CCN(CC=C)S(=O)(=O)c1ccc(F)cc1,79*,0,-16,2
CCCCCCCc1c(C)nc(N2CCOCC2)[nH]c1=O,72*,0,/,-44
O=C(CN(Cc1ccc(F)cc1)C(=O)c1ccco1)NCc1ccc(F)cc1,-9,0,21,-4
CSc1n[nH]c2nc3c(c(=O)n12)C1(CCCC1)Cc1ccccc1-3,-9,0,6,-3
CC(C)(C)n1nnnc1C(c1ccc(C(F)(F)F)cc1)N(Cc1ccccc1)Cc1ccco1 (configuration not stated),54,0,/,-37
S=C1NC2=C(CCC/C2=C\c2ccccc2)C(c2ccccc2)N1 (configuration not stated),40,0,7,-13
CCOC(=O)Cc1csc(NC(=O)Nc2ccc(OC(F)(F)F)cc2)n1,39,/,-6,-4
CCCc1[nH]nc2c1C(/C(C)=C/c1ccccc1)C(C#N)=C(N)O2 (configuration not stated),71*,0,13,-18
CC1=C(C(=O)OC(C)C)C(c2cccc(F)c2)N2C(=O)C(C)SC2=N1 (configuration not stated),74*,0,-4,3
COc1ccc2[nH]c(C)c(CCN3C(=O)C4C5C=CC(C5)C4C3=O)c2c1 (configuration not stated),0,0,-8,-26
Cc1ccc(SCC2(O)CCN(C(=O)c3ccc(Cl)cc3)CC2)cc1,82*,0,/,-6
CCOc1ccccc1NC(=O)Cn1nnc(-c2ccc(OCC)c(OCC)c2)n1,87*,0,-30,-7
COc1ccc2c(c1)c1nc3ccccc3nc1n2Cc1ccc(OC)c(OC)c1,85*,0,3,2
Cc1cc(NC(=O)CSc2nc3sc(C)c(C)c3c(=O)n2C2CCCC2)no1,87*,0,/,-13
Cc1ccc(OCc2nnc(SCC(=O)CC(=O)Nc3ccccc3)o2)cc1,73*,0,-10,-5
COc1ccc(-c2nsc3c(N4CCN(S(=O)(=O)c5ccccc5)CC4)ncnc23)cc1,/,/,-41,/
Cc1ccc2nc(-c3ccc(NC(=O)CN4C(=O)NC(C)(c5ccc(OC(F)F)cc5)C4=O)cc3)sc2c1 (configuration not stated),76*,0,-10,-9
COc1ccc(N2C(=O)CC(c3ccccc3)C2=O)cc1 (configuration not stated),6,/,13,-13
O=c1cc(/C=C/c2ccccc2)oc2ccccc12,74*,0,/,-12
CC[C@H](CO)Nc1nc(Nc2cccc(Cl)c2)c2ncn(C(C)C)c2n1,83*,/,/,2
C=CCOc1nc2c(c(=O)n(C)c(=O)n2C)n1Cc1ccc(Cl)cc1,82*,0,-9,-14
Cc1cc(=O)[nH]c(NN=C2CCC(C(C)(C)C)CC2)n1 (configuration not stated),82*,0,-11,-2
O=C(c1cc2nc(-c3ccc(F)cc3)cc(C(F)(F)F)n2n1)N1CCCCC1c1cccnc1 (configuration not stated),73*,0,27,-21
Cc1ccc(-c2nn(-c3ccccc3)cc2/C=C/C(=O)Nc2nccs2)cc1,93*,0,0,-14
SMILES,CHOP inh,Hsp70 activator,S1P3 antag,MDM2 E3 inh
CCCCCCOc1ccc(N2C(=O)CC(S/C(N)=N/N=C(\C)c3cccs3)C2=O)cc1 (configuration not stated),88*,0,/,-16
CC(=O)c1ccc(N=C2SCCCN2C(=O)C2CCCC2)cc1,0,0,-2,-6
CCOc1ccc(C(=O)c2ccc([N+](=O)[O-])cc2Cl)cc1,31,0,8,-8
CCOC(=O)CN1C(=O)Nc2ccc(Br)cc2C1c1ccccc1 (configuration not stated),28,0,/,3
CCCCn1c(C)cc(C)c(S(=O)(=O)c2ccccc2C)c1=O,94*,0,/,-10
CC(C)(C)c1ccc(C(=O)O)c(C(=O)c2ccccc2)c1,2,0,-1,-11
O=C(Nc1ccc(S(=O)(=O)NC2=NCCCCC2)cc1)c1ccc(=O)[nH]c1,8,0,-7,-17
COc1cc(OC)c(NC(=O)c2ccco2)cc1Cl,72*,0,-5,-10
CCCCCCCCNC(=O)/C(C#N)=C/c1ccc(SC)cc1,93*,0,8,3
O=C(Nc1nc(-c2ccccn2)cs1)C1CC(=O)N(c2ccc3c(c2)OCCO3)C1 (configuration not stated),42,-1,10,3
COc1ccc(C2NS(=O)(=O)N=C2N)cc1 (configuration not stated),26,0,-7,-11
O=C(CSc1nnc(C23CC4CC(CC(C4)C2)C3)o1)Nc1ccc(N2CCOCC2)c(Cl)c1,76*,0,-10,-13
Cc1ccc(-n2nnc(-c3nccs3)n2)cc1,78*,0,-6,/
Oc1cccc(/C=N/N2CCN(C3c4ccccc4-c4ccccc43)CC2)c1,-5,/,-9,2
Cc1cc(NC(=O)c2cc3n(n2)C(C(F)(F)F)CC(c2ccc(Cl)c(Cl)c2)N3)no1 (configuration not stated),18,0,55*,-4
COc1cc(CNCCSc2nnnn2C)cc(Br)c1OCc1ccccc1,1,0,-7,/
Cc1ccc2c(Cl)cc(Cl)c(OCC(=O)Nc3ccc(C)c(S(=O)(=O)N(C)C)c3)c2n1,2,0,-11,-15
CC1(C)CC(=O)/C(=C(/O)Cc2ccccc2)C(=NCCc2ccccc2)C1,15,0,6,-10
Cc1ccc(OCC(=O)Nc2ccccc2N2CCCC2)c(C)c1,55,0,-4,-8
Nc1cccc2c1C(=O)N(C(=O)/C=C/c1cccc(Br)c1)C2=O,-3,/,-3,35*
Cc1cc(C)c2nc(-c3ccccn3)cc(C(=O)NCCc3ccc(S(N)(=O)=O)cc3)c2c1,89*,1,4,-7
Cc1ccc(C(=O)N/C(=C\c2cccs2)C(=O)NCC2CCCO2)cc1C (configuration not stated),25,0,-19,-3
COc1ccccc1-n1c(CNc2ccc(F)cc2)nnc1SCC(=O)Nc1cc(C)on1,-14,0,/,5
COc1ccc(N=Cc2cc3c(cc2O)OC(N)=C(C#N)C3c2ccccc2)cc1 (configuration not stated),80*,0,2,-13
Cc1nn(C)c(Nc2ccc(Br)cc2)c1Br,74*,0,14,-11
SMILES,CHOP inh,Hsp70 activator,S1P3 antag,MDM2 E3 inh
CCc1ccc(CNC(=O)CCc2nnc(Cc3cccc(C(F)(F)F)c3)o2)nc1,10,0,-3,-14
O=C1CC(c2ccco2)CC(O)=C1C=Nc1cc(Cl)ccc1O (configuration not stated),-5,-1,/,-4
CCc1ccc(/C=C2\Oc3c(ccc(O)c3CN3CCN(CCO)CC3)C2=O)cc1,3,/,5,-98
COc1cccc(-c2nc(-c3ccccc3)nc(N3CCN(C)CC3)c2C#N)c1,77*,0,-3,-6
CCOC(=O)Cn1nc(C)n(-c2ccc(Br)cc2)c1=O,9,0,-14,-28
O=C(Nc1cc(S(=O)(=O)N2CCCCC2)ccc1N1CCCCC1)c1ccncc1,-8,/,2,/
Cc1cc(C)nc(SCC(=O)Nc2ccc(N3CCOCC3)c(Cl)c2)n1,/,0,16,-13
Cc1cccc(NC(=O)c2cc([N+](=O)[O-])ccc2NC2CCCCC2)c1,73*,-1,-6,-2
COC/C=C/C1=CC2=CC(=O)C(C)(OC(=O)c3ccco3)C(=O)C2=CO1 (configuration not stated),-23,/,/,-5
COc1ccc(N(C(=O)Cc2cccs2)C(C(=O)NC2CCCCC2)c2cccn2C)cc1OC (configuration not stated),5,0,/,-3
O=C(Nc1nnc(-c2cccs2)o1)c1cccc(F)c1,/,0,-9,/
